Screening results deposited in PubChem by several laboratories.
SUMO1-SIM PPI: modulators of human SUMO1-mediated protein-protein interactions; P63165; SUMO1 binding to a labelled peptide, TR-FRET, 1 h; inhibition, % at 20 µM; 360,000 compounds, 0.33% hits; in the data active means inhibition above about 37%
Target sequence (P63165 whole entry, looked up): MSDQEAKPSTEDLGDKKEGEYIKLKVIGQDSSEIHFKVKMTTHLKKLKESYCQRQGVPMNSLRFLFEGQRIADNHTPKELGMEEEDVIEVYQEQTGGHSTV
DNMT1 block: DNMT1 (human) enzyme inhibition; P26358; DNMT1 molecular beacon, Hinp1I cleavage, fluorescence; inhibition (reported as % activation of signal), % at 10 µM; 360,000 compounds, 0.83% hits; AID 588458; in the data active means inhibition above about 50%
Scp1 inh: Scp-1 (human) phosphatase inhibition; 340,000 compounds, 0.88% hits; Recombinant Scp1, phosphopeptide, malachite green phosphate absorbance; inhibition, % at 20 µM;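 active means inhibition above about 50% at 20 µM, limit read from the data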
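assay system = SCP-1 phosphatase catalytic domain, residues 76-261 | buffer or medium = 50 mM Tris acetate pH 5.5, 0.005% Tween-20, 10 mM MgCl2 | incubation = enzyme reaction 45 min at room temperature, colour 5 min, stabilisation 30 min | signal = Phosphate-binding colour reagent, absorbance read at 630 nm | measure = % inhibition at 20 µM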
LMPTP inh: LMPTP (human) inhibition; P24666; recombinant LMPTP-A, OMFP fluorogenic substrate, fluorescence intensity; inhibition, % at 20 µM; 360,000 compounds, 0.22% hits;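 active means compounds that cut the enzyme signal by at least half of the control window in the single-dose screen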
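Test system: LMPTP-A, protein tyrosine phosphatase of low molecular weight; Input: 0.625 nM enzyme; Incubation: 50 min dark incubation at room temperature; Signal: endpoint fluorescence intensity from OMFP dephosphorylation; Read-out basis: % inhibition versus control wells.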
STEP inh: blocks human striatal-enriched tyrosine phosphatase. recombinant STEP, OMFP fluorogenic substrate, fluorescence. 360,000 compounds, 0.25% hits. inhibition, % at 20 µM. AID 588621;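 active means inhibition at 20 µM, scaled per plate between control wells, above about 37%, limit read from the data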
Target sequence (P54829 whole entry, looked up): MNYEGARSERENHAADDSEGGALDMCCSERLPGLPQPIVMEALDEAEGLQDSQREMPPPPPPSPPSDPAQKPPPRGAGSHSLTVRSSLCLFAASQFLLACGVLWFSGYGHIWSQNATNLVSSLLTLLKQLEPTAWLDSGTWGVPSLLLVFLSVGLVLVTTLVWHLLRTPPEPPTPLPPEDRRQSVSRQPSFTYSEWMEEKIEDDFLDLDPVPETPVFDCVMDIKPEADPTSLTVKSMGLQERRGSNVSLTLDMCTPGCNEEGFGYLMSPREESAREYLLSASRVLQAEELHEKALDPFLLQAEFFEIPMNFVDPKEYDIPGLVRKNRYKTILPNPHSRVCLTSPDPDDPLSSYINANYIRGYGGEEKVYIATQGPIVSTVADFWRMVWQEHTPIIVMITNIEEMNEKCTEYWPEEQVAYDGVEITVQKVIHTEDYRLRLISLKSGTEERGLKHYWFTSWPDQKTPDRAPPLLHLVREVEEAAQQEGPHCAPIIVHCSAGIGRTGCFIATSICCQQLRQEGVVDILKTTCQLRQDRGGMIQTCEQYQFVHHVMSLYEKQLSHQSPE
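Material: STEP (striatal-enriched tyrosine phosphatase) enzyme, cell-free | Medium: 50 mM Bis-Tris pH 6.0 with 2.5 mM DTT and 0.005% Tween 20 | Read-out: Percent inhibition scaled to no-enzyme and uninhibited-enzyme controls, plate-pattern corrected | Signal: Fluorescence read at 480 nm ex / 540 nm em | Times: 20 min reaction, room temperature, in the dark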
CASP6 VEID inh: caspase-6 (human) enzyme inhibition; P55212; purified caspase-6, Z-VEID-R110 cleavage fluorescence; inhibition, % at 12.5 µM; 350,000 compounds, 0.53% hits; AID 686996;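 active means mean inhibition across replicates at least about 35%, with every replicate also reaching that limit, limit read from the data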
DNMT1 interf DR: beacon fluorescence artifact, dose response counter-screen; AID 602382; 200 tested, under 10 active; molecular beacon fluorescence, spectral interference counter-screen; shares compounds with DNMT1 block; IC50, µM; call rule not given here
DNMT1 confirm: confirmation of human DNMT1 inhibitors. AID 602385. 2,300 compounds, 8% hits. inhibition, % at 10 µM. shares compounds with DNMT1 block. DNMT1 molecular beacon HinP1I cleavage, fluorescence;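 active means average inhibition of at least 30% in the single-concentration confirmation test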
DNMT1 interf: shows spectral interference in the DNMT1 beacon assay | 2,300 compounds, 1% hits | activation (fluorescence interference), % at 10 µM | DNMT1 molecular beacon spectral interference counterscreen, fluorescence 485/520 | shares compounds with DNMT1 block;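 active means activation of at least 30% at 10 µM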;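 further: DNMT1 catalytic domain with a HinP1I cleavage step and a FAM/dabcyl DNA beacon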
Numbers stand for hits; - = inactive; . = no result given. Most compounds without a hit are left out; they make up all but 1.7% or so of the library.

SMILES	SUMO1-SIM PPI	DNMT1 block	Scp1 inh	LMPTP inh	STEP inh	CASP6 VEID inh	DNMT1 confirm	DNMT1 interf	others
COc1ccc(NS(=O)(=O)c2ccc(O)c(NC(=O)c3cc4c(C)nn(-c5ccc(F)cc5)c4s3)c2)cc1	-	97	-	-	-	.	69	-	DNMT1 interf DR=-
COc1ccc2nc(C)cc(Nc3ccc(N4CCN(C)CC4)cc3)c2c1	-	70	-	-	-	.	33	-	DNMT1 interf DR=-
O=C(Nc1ccc(-c2nc3ncccc3o2)cc1)c1ccc([N+](=O)[O-])o1	-	50	-	-	-	-	-	-
COc1ccc(N(C)C(=O)Nc2ccc3nsnc3c2)cc1	-	-	-	-	-	-	.	.
O=C(NCc1ccon1)c1ccc(OC2CCN(CCc3ccccc3)CC2)cc1	-	-	-	-	-	-	.	.
Cc1ccsc1/C=N/NC(=O)c1sccc1C	-	-	-	-	-	.	.	.
CCc1ccc(/C=N/N2CCN(c3ccccn3)CC2)cc1	-	75	-	-	-	-	-	-
Cc1ccccc1NC(=O)Cn1c(CCC(=O)O)ccc1-c1cccs1	-	-	-	-	-	-	.	.
CCN1C(=O)N[C@@H](c2cccc(C(F)(F)F)c2)[C@H](C(=O)OC)[C@H]1C	-	-	-	-	-	-	.	.
Cn1c(=O)c2ncn(CC(=O)NCCOc3ccccc3)c2n(C)c1=O	-	-	-	-	-	.	.	.
CCCNC(=O)C[C@@H]1CC[C@@H]2[C@H](COC[C@H](O)CN2Cc2ccccc2F)O1	.	.	.	.	.	-	.	.
O=C1NC(=S)N/C1=C/c1cc2c(cc1[N+](=O)[O-])OCO2	55	60	-	-	-	-	30	-	DNMT1 interf DR=-
CC(C)C(NC(=O)c1ccc2c(c1)OCO2)C(=O)N/N=C/c1cccs1 (stereo not given)	-	60	-	-	-	-	-	-
CN1/C(=C\C(=O)c2cccc([N+](=O)[O-])c2)Sc2ccccc21	-	52	-	-	-	-	-	-
Cn1nc(CC(=O)NC2CCCCCCCCCCC2)c2ccccc2c1=O	-	69.1	-	-	-	.	-	-
O=C(Nc1ccc(Cl)cc1)[C@@H]1[C@@H]2C(=O)N(c3ccc4ccccc4c3)C(=O)[C@@H]2[C@H]2C=CC=NN21	-	-	-	-	-	.	.	.
CN(C)CCN1C(=O)CCC2(C)C1=CCC1C2CCC2(C)C1CCC2(C)O (stereo not given)	-	-	-	-	-	-	.	.
CN(C)CCN(C(=O)/C=C/c1cccs1)c1nc2c(F)cc(F)cc2s1	-	58	-	-	-	.	-	-
CCN1CCc2nc(NC(=O)C(c3ccccc3)c3ccccc3)sc2C1	-	63	-	-	-	.	-	-
S=C(NCc1ccco1)NCc1ccco1	-	-	-	-	-	52	-	-
CC1CN(c2nc(-c3ccc(Br)cc3)nnc2-c2ccccc2)CC(C)N1 (stereo not given)	-	-	-	-	-	.	.	.
COc1ccc2c(c1)c1c(c(=O)n(-c3ccc(C)cc3)c(=O)n1CC(=O)NCC1CCCO1)n2C (stereo not given)	-	98	.	-	-	-	-	-
CCOc1ccc2nc(NC(=O)C(CCSC)NS(=O)(=O)c3cccs3)sc2c1 (stereo not given)	-	-	-	-	-	.	.	.
O=C(O)c1ccc(NC(=O)C2CCN(S(=O)(=O)c3ccc4c(c3)OCCO4)CC2)cc1	-	-	.	-	-	-	.	.
Cc1ccc(N2CCN(S(=O)(=O)c3cccs3)CC2C)cc1 (stereo not given)	-	-	-	-	-	-	.	.
SMILES	SUMO1-SIM PPI	DNMT1 block	Scp1 inh	LMPTP inh	STEP inh	CASP6 VEID inh	DNMT1 confirm	DNMT1 interf	others
COCCCn1c(=N)c(C(N)=S)cc2c(=O)n3cccc(C)c3nc21	-	54	-	-	-	-	-	-
Nc1c(Cl)ncnc1N1CCN(c2ncnc(Cl)c2N)CC1	-	-	-	-	-	-	.	.
CCN1CCN(C(=O)c2cccc(OC3CCN(S(=O)(=O)N(C)C)CC3)c2)CC1	-	-	-	-	-	-	.	.
CC1CN(Cc2nc3ccccc3c(=O)[nH]2)CC(C)O1 (stereo not given)	-	-	-	-	-	-	.	.
Cc1cccc(NC(=O)CSCC(=O)Nc2ccccc2N2CCCCC2)c1	-	94	-	-	-	-	-	-
CN(C)C(=O)c1ccc(=O)n(Cc2ccc(Cl)cc2Cl)c1	-	-	-	-	-	-	.	.
Cn1c(O)c(N=NC(=O)c2cc(-c3cccs3)nc3ccccc23)c2ccccc21	-	-	-	-	-	.	.	.
C(=N\C(/N=C/c1ccco1)c1ccco1)/c1ccco1	-	71	-	-	-	.	-	-
O=C(Nc1ccc(N2CCCC2)cc1)c1ccccc1F	-	72	-	-	-	.	-	-
COc1ccc(/C=N/Nc2cc(N3CCCC3)nc(N3CCCC3)n2)cc1	-	58	-	-	-	-	-	-
S=C(c1cn(CCOc2cccc3ccccc23)c2ccccc12)N1CCCC1	-	-	-	-	-	.	.	.
CCOC(=O)c1ccc(-c2ccc(/C=N/NC(=O)CN(c3cccc(C)c3)S(C)(=O)=O)o2)cc1	-	57.0	-	-	-	-	-	-
Cc1ccc(NC(=O)C(=O)NN)cc1	-	75	-	-	-	-	-	-
CC1=NN(c2cccc(C(=O)O)c2)C(=O)/C1=C\C=C\c1ccco1	-	106	80	-	41	.	107	-	DNMT1 interf DR=-
CC(=O)c1cccc(NC(=O)C(CC(C)C)NC(=O)C2CCCCC2)c1 (stereo not given)	-	-	-	-	-	-	.	.
O=C(COC(=O)c1ccc(Br)o1)Nc1ncc([N+](=O)[O-])s1	-	71	-	-	-	48	-	-
Cc1c(N)cccc1-n1cnnn1	-	-	-	-	-	.	.	.
Cc1ccc(CNc2ccc3nnc(-c4ccccc4)n3n2)cc1	-	74	-	-	-	-	-	-
CCCS(=O)(=O)N1CCCC(C(=O)Oc2ccc(OC)cc2)C1 (stereo not given)	-	83	-	-	-	-	-	-
O=C(Cc1cn2ccsc2n1)Nc1nc2c(s1)CN(Cc1ccccc1)CC2	-	56	-	61	-	.	-	-
CCCCCCNC(=O)O[C@H]1C[C@@H]2C(=O)N(c3ccccc3)C(=O)[C@@H]2[C@@H]2CN(S(=O)(=O)c3ccc(C)cc3)C[C@]12O	-	76	.	-	-	-	-	-
